A selection: hits, their analogues and other compounds. The true share with any hit is near 4.6%.
Arrestin-AP2 inh: inhibitors of beta-arrestin/AP2 binding, primary screen, biochemical, GPCR trafficking, flow cytometry; beta-arrestin 1 C-terminal peptide binding to AP2 beta2-adaptin appendage (human); FITC-arrestin peptide / GST-AP2 beads; AP2 beta2 appendage carries R879A mutation; inhibition, % at 10 µM; hit rate 0.31% among 340,000; AID 504490, 2011;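 active means inhibition above a set limit, near 3 SD of compounds lacking own fluorescence, cut at about 54% in these data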;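 further: plate controls were DMSO wells for no effect and 5 µM unlabelled arrestin peptide for full effect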
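System: GST-tagged AP2 beta2-adaptin appendage (R879A) on 4 µm glutathione beads / Reagent: FITC-arrestin peptide, 50 nM / Detection: HyperCyt-sampled flow cytometry, FL1 channel, ex 488/em 535 nm / Timing: 12 min plus 1 h, RT / Buffer or medium: PBS plus Tween 20 (0.05%) and BSA (0.1%)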
DSG3 Ab inh: inhibitors of pemphigus antibody binding to DSG3, primary screen, biochemical, bead-based, flow cytometry, scFv-GFP. AID 588358, 2011. DSG3-coupled beads, scFv-anti-DSG3-GFP binding; active compounds read low. Desmoglein-3 (Homo sapiens), P32926. binding (percent of control), % at 10 µM. hit rate 0.48% among 310,000;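 active means binding more than 3 SD below its plate's average and above zero; inconclusive means below that plate limit but binding exactly zero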;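 further: hits lower antibody fragment binding to DSG3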
NALP3 yeast inh: NALP3 inflammasome inhibitors in reconstituted yeast, primary screen, luminescence, uHTS. Yeast reconstituted NLRP3/ASC/caspase-1, beta-gal luminescence, 24 h. inhibition, % at 10 µM. hit rate 0.39% among 330,000;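 active means inhibition of 50% or more; inactive means inhibition below 50%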;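 further: plate controls were induced DMSO wells for no effect and uninduced yeast grown without galactose for full effect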
NALP1 yeast inh: NALP1 inflammasome inhibitors in reconstituted yeast, colorimetric, S. cerevisiae, triplicate retest; S. cerevisiae NALP1/ASC/caspase-1 growth, X-gal OD620, 72 h; inhibition, % at 10 µM; hit rate 0.61% among 280,000; AID 2071, 2009; in the data active means inhibition mostly above about 24%, no sharp cut-off; inactive means mostly below about 32%
PolyA inhibitor: polyadenylation inhibitors in yeast reporter cells, primary screen, luminescence, S. cerevisiae | S. cerevisiae SKY197-pL101 polyadenylation reporter, beta-gal luminescence; efflux-impaired pdr1/pdr3 knockout yeast; score 100 = 6 SD above DMSO | activity score, % at 12 µM | hit rate 0.02% among 300,000;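 active means lowest replicate activity score at least 50, where 100 means six control SD above control mean; inconclusive means lowest score under 50 but half or more replicates reach 50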;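 further: yeast exposed to compound for 9 h at 30 °C; higher score means more reporter readthrough which indicates perturbed polyadenylation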
ALR H2O2 inh: inhibitors of human ALR sulfhydryl oxidase, primary screen, biochemical, H2O2 detection, HRP-luminol luminescence, single point; FAD-linked sulfhydryl oxidase ALR (Homo sapiens), P55789; purified ALR, DTT oxidation; inhibition, % (test concentration not listed); hit rate 3.8% among 290,000; AID 485317, 2010;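 active means mean replicate inhibition above about 79%, with every replicate also reaching it, limit read from the data; inconclusive means only one of the two criteria met; inactive means mean below limit and not every replicate reaching it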
Target sequence (P55789 whole entry, looked up): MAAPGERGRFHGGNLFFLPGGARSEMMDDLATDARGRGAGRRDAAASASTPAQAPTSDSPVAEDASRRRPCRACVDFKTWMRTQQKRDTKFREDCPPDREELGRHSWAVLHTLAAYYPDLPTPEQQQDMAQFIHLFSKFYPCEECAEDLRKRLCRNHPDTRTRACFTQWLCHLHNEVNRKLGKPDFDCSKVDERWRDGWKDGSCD
* = called active by the depositor; u = inconclusive; x = no result shown.

SMILES	Arrestin-AP2 inh	DSG3 Ab inh	NALP3 yeast inh	NALP1 yeast inh	PolyA inhibitor	ALR H2O2 inh
CSc1cccc(NC(=O)c2ccc(NC3=NC4CS(=O)(=O)CC4S3)cc2)c1 (stereo not given)	-3	90	10	-9	10	99*
CC(Sc1nnc(C2CC2)n1-c1ccccc1)C(=O)N1CCCC1 (stereo not given)	-6	91	8	x	x	x
O=C(O)CNC(=O)c1ccc(N2CCOCC2)cc1[N+](=O)[O-]	5	102	6	-9	-10	-9
O=C(O)c1ccc(SCc2cnc(Cl)s2)cc1	13	101	-3	2	61*	x
CCCn1c(SCC(=O)Nc2ccc(S(=O)(=O)N3CCOCC3)cc2)n[nH]c1=O	x	103	x	x	x	x
c1csc(-c2nc3ccccn3c2NC2CCCCC2)c1	14	114	21	-1	-17	94*
Cc1cccc(-c2nc(CSCC(=O)NCCCN3CCOCC3)c(C)o2)c1	11	104	-2	1	-11	99*
Cc1ccc(NC(=O)CSC2=C(C#N)C(c3ccco3)CC(=O)N2)cc1 (stereo not given)	17	109	8	15	-13	99*
O=C(N/N=C/c1c[nH]c2ccccc12)c1ccc(O)c(O)c1	36	97	12	14	-7	99*
O=C(Nc1cccc(-c2cn3ccsc3n2)c1)c1ccccc1	-10	x	17	13	-11	91*
O=C(CCNC(=O)c1ccccc1)NCc1ccccc1F	16	x	16	x	x	-2
O=C(COc1cccc(F)c1)Nc1nc(-c2ccncc2)cs1	-8	x	23	x	x	-4
CC(C)CCOP(=O)(c1ccc(N(C)C)cc1)C(Nc1ccccc1)c1ccc(N(C)C)cc1 (stereo not given)	23	x	4	-1	-11	2
CN(CC(=O)Nc1sccc1C(N)=O)S(=O)(=O)c1ccc(Cl)cc1	-3	x	18	x	x	28
CCOc1ccc(CC(C(N)=O)C(N)=O)cc1	7	x	31	10	11	-5
CC(C)Sc1nnc(NC(=O)c2ccc3c(c2)OCO3)s1	2	109	-9	15	-6	10
COc1ccc(C(=O)Nc2cc(C)nn2-c2ccc(C)cc2)cc1	-4	100	29	-10	-5	-27
C=CCOc1ccc(/C=C\c2nc(O)c([N+](=O)[O-])c(=O)[nH]2)cc1OCC	6	104	12	17	22	97*
CC(C)Nc1nc(NNc2nc(Cl)nc(NC(C)(C)C)n2)nc(NC(C)C)n1	-18	98	12	1	13	2
COc1cccc(Nc2ccc(C(=O)O)cc2N)c1	3	102	1	17	0	99*
CSc1ccccc1NC(=O)CN(C)C(=O)C1CCN(C(=O)Nc2ccccc2)CC1	8	97	12	x	2	1
CC(C)CN(C(=O)C1=COCCO1)c1c(N)n(Cc2ccccc2)c(=O)[nH]c1=O	x	107	x	x	x	x
CCN(CC)c1ccc(NC(=O)CSc2ccsc2[N+](=O)[O-])c(C)c1	9	95	11	1	-5	93*
Cc1ccc(-c2nc3ncccn3c2Nc2ccc3c(c2)OCO3)o1	42	x	11	-2	-17	99*
O=C(NCc1ccco1)C1CC(=O)N(c2ccc(O)cc2)C1 (stereo not given)	20	105	9	-12	8	99*
SMILES	Arrestin-AP2 inh	DSG3 Ab inh	NALP3 yeast inh	NALP1 yeast inh	PolyA inhibitor	ALR H2O2 inh
COc1cc2cc(CCCOC(=O)c3ccco3)oc(=O)c2cc1OC	8	106	22	x	x	-10
Cc1nnc2sc(SCC(=O)Nc3ccc(Br)cc3)nn2c1=O	-15	114	23	-2	-2	97*
CCCc1c(O)nc(SCCN(CC)CC)[nH]c1=O	3	95	8	16	12	23
CCN(CC)C(=O)C1=C(C)N(Cc2ccc(C(C)(C)C)cc2)C(=O)C(CC(=O)NC2CC2)C1 (stereo not given)	x	108	x	x	x	x
O=C(CSc1n[nH]c(-c2ccco2)n1)Nc1ccccc1Cl	8	43*	7	5	10	21
O=c1cc(-c2ccccc2Cl)oc2c(NS(=O)(=O)c3cc(Cl)cc(Cl)c3O)ccc(O)c12	35	100	-10	26	11	97*
Oc1ccc(-c2n[nH]c(=S)n2Cc2ccccc2)cc1	-5	112	33	-15	1	97*
COC(=O)c1ccc2nc(-c3ccc(S(C)(=O)=O)cc3)cn2c1	-21	96	1	22	6	1
CC(OC(=O)COc1ccccc1[N+](=O)[O-])C(=O)Nc1ccc(N2CCOCC2)cc1 (stereo not given)	2	96	9	-1	1	76*
CCOC(=O)c1cc2sc(C)cc2n1C(C)C(=O)OCC (stereo not given)	2	108	29	x	-18	1
COc1ccc(NC(=O)C2CCCN2c2ccc(OC)c(OC)c2)cc1OC (stereo not given)	2	98	15	17	15	99*
CN1CCN(S(=O)(=O)c2cccs2)CC1	7	97	0	-7	0	-2
COC(=O)c1ccc(NC(=O)CSCC(=O)OCC(=O)c2ccc(Br)cc2)cc1	-4	x	14	16	-1	99*
Cc1nc(C)c(C(=O)OCC(=O)Nc2ccc(C)c(C)c2)s1	x	99	x	x	x	x
CCN1C(=O)/C(=C2/C=Cc3ccccc3N2CC)SC1=S	1	96	22	-5	-19	99*
Cc1ccc(C(=O)Nc2ccc3nc(C)sc3c2)s1	-8	106	49	58	-5	0
CSc1ccccc1-c1nc(-c2ccncc2)no1	34	101	-2	21	-16	-5
O=C(CSc1nnc(-c2ccco2)o1)c1ccccc1	7	99	18	14	4	99*
CCOC(=O)c1c(C)[nH]c(C)c1S(=O)(=O)N(C)CC(=O)N1CCN(c2ccc(OC)cc2)CC1	18	u	12	8	3	25
